Results on 30 sequences are retold here after the array DNA melting data of Ke et al. (doi:10.1101/2024.01.08.574731).

The nature of data set [1]: melting temperature; fluorescence melt of hairpins on a sequencing array, two-state fit, raised by 9.35 °C to match UV melts. As to conditions: sodium 0.088 M. The essentials:
(§1)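 Hairpins were imaged by Cy3 fluorescence on a sequenced MiSeq flow cell with annealed Cy3 and quencher oligos, in 50 mM Na-HEPES pH 8.0, 25 mM NaCl, in 2.5 °C steps up to 60 °C. Bootstrapped two-state fits of normalised signals gave melting temperature and folding enthalpy. Four replicates were combined by inverse variance, and fitted temperatures were raised by 9.35 °C to match UV melts.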

Data set [2] is described as follows: folding enthalpy; higher = less favourable; fluorescence melt of hairpins on a sequencing array, two-state fit. The conditions noted are these: sodium 0.088 M. The essentials:
as §1

Consider GTGAGGGCGAAAGCCCAC (((..(((....)))))), for which, in data set [1], the Tm came out at 46.5 °C. Moreover, the folding enthalpy in data set [2] is -11.6 kcal/mol.

GTGAGGGGAAACTCTCGC (.(((.(....).))).): in data set [1], the Tm came out at 37.2 °C. The folding enthalpy in data set [2] is -24.9 kcal/mol.

Turning to GTGAGTCGAAAGACCAC (((.(((....)))))), the Tm in data set [1] amounted to 53 °C. Further, in data set [2], the folding enthalpy was -33.7 kcal/mol.

Take GTGAGTGCGAAAGCACAC (((..(((....)))))): the Tm in data set [1] amounted to 48.6 °C. Further, in data set [2], the folding enthalpy was -12.5 kcal/mol.

Consider GTGAGTGGAAACACTCAC (((((((....))))))), for which, in data set [1], the Tm turned out to be 66.2 °C. Further, the folding enthalpy in data set [2] is -44 kcal/mol.

As for GTGATAACGAAAGTTCAC (((..(((....)))))), the Tm in data set [1] is 37.5 °C. Further, the folding enthalpy in data set [2] is -15.1 kcal/mol.

GTGATAGCGAAAGCTCAC (((..(((....)))))): in data set [1], the Tm was determined as 44.9 °C. For the same sequence, in data set [2], the folding enthalpy is -18.9 kcal/mol.

For GTGATAGGAAACTGTCAC ((((.((....)).)))), the Tm in data set [1] came out at 45.7 °C. Besides, the folding enthalpy in data set [2] was -36.5 kcal/mol.

Turning to GTGATCCCGAAAGGGCAC (((..(((....)))))), the Tm in data set [1] came out at 39.9 °C. In addition, the folding enthalpy in data set [2] is -14.4 kcal/mol.

Consider GTGATCCGAAAGGACAC (((.(((....)))))), for which the Tm in data set [1] is 50.7 °C. In addition, the folding enthalpy in data set [2] is -22.5 kcal/mol.

Consider GTGATCGAAAGATAACAC ((((((....)))..))), for which the Tm in data set [1] turned out to be 34.5 °C. In addition, in data set [2], the folding enthalpy is -23.6 kcal/mol.

For the sequence GTGATCGAAAGATCACAC ((((((....)))..))), in data set [1], the Tm came out at 67.3 °C. In data set [2], the folding enthalpy was -14.1 kcal/mol.

Turning to GTGATCGAAAGATCGCAC ((((((....)))..))), the Tm in data set [1] amounted to 51.8 °C. Further, the folding enthalpy in data set [2] is -18.1 kcal/mol.

On to GTGATCGAAAGATGCAC ((((((....))).))), for which the Tm in data set [1] is 38.7 °C. Moreover, the folding enthalpy in data set [2] was -19.6 kcal/mol.

On to GTGATGCCGAAAGGCCAC (((..(((....)))))), for which, in data set [1], the Tm came to 41.6 °C. For the same sequence, the folding enthalpy in data set [2] is -13.5 kcal/mol.

In the case of GTGATGCGAAAGCACAC (((.(((....)))))), the Tm in data set [1] was determined as 53.5 °C. For the same sequence, the folding enthalpy in data set [2] is -25.8 kcal/mol.

For GTGATGGGAAACCATTGC (..((((....))))..), in data set [1], the Tm worked out at 33.7 °C. For the same sequence, the folding enthalpy in data set [2] is -23.6 kcal/mol.

With GTGATTGGAAACAACCAC (((.(((....))).))), the Tm in data set [1] was 37.5 °C. The folding enthalpy in data set [2] was -31.3 kcal/mol.

With GTGATTGGAAACAATCAC (((((((....))))))), the Tm in data set [1] stood at 58.3 °C. Moreover, the folding enthalpy in data set [2] is -46.9 kcal/mol.

Consider GTGATTGGAAACAATCGC (.(((((....))))).), for which, in data set [1], the Tm stood at 49.1 °C. In addition, the folding enthalpy in data set [2] is -40.7 kcal/mol.

In the case of GTGATTGGAAACAATTGC (..((((....))))..), the Tm in data set [1] worked out at 31.3 °C. Further, the folding enthalpy in data set [2] is -20.4 kcal/mol.

Consider GTGATTGGAAACGATCAC (((((.(....).))))), for which the Tm in data set [1] came out at 47.9 °C. Besides, the folding enthalpy in data set [2] is -44.9 kcal/mol.

On to GTGATTTCGAAAGAACAC (((..(((....)))))), for which the Tm in data set [1] came to 31.3 °C. In addition, the folding enthalpy in data set [2] was -22.9 kcal/mol.

Regarding GTGCACGAAAGTGATCAC ((((((....)))..))), in data set [1], the Tm was 37.4 °C. In addition, the folding enthalpy in data set [2] is -12.7 kcal/mol.

For the sequence GTGCACGAAAGTGTACAC ((((((....)))..))), the Tm in data set [1] stood at 51.8 °C. Further, the folding enthalpy in data set [2] is -17.1 kcal/mol.

For GTGCACGGAAACACGCAC ((((..(....)..)))), in data set [1], the Tm turned out to be 41.1 °C. For the same sequence, the folding enthalpy in data set [2] was -29.2 kcal/mol.

As to GTGCACGGAAACGCGCAC ((((.((....)).)))), the Tm in data set [1] was 57.7 °C. In addition, in data set [2], the folding enthalpy was -49 kcal/mol.

On to GTGCACGGAAACGTACAC (((.(((....))).))), for which the Tm in data set [1] came to 48.5 °C. Besides, the folding enthalpy in data set [2] is -31.8 kcal/mol.

Regarding GTGCAGACGAAAGTCCAC (((..(((....)))))), the Tm in data set [1] turned out to be 37.9 °C. In addition, the folding enthalpy in data set [2] is -16.9 kcal/mol.

For the sequence GTGCAGCGAAAGCTCCAC (((.(((....))).))), the Tm in data set [1] stood at 44.7 °C. The folding enthalpy in data set [2] is -21.8 kcal/mol.
